Results on 11 molecules are retold here after ChEMBL document CHEMBL1177815, “Synthesis and molecular docking studies of novel 2-chloro-pyridine derivatives containing flavone moieties as potential antitumor agents” (Bioorg Med Chem Lett, 2010).

One may read the IC50 as the concentration that gives 50% inhibition.

One test relates to SGC-7901. As to the kind of experiment: Cytotoxicity against human SGC7901 after 48 hrs by MTT assay. The format is functional, cell-based. The essentials:
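SGC-7901 cells were diluted to 3 × 10⁴ cells/mL and seeded at 100 µL per well, then held 24 h at 37 °C in 5% CO₂ before treatment. Samples at pre-set concentrations went into six wells each, with 5-fluorouracil as positive control and DMSO as negative control. Read-out was absorbance at 570 nm. Data are the mean ± SD of three experiments in triplicate. IC50 is the concentration at which 50% of cells survive.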
Background: Tetrazolium dyes change colour on reduction, which living cells bring about.

The target in test [1] is DNA polymerase I, thermostable (Thermus aquaticus, UniProt P19821). The test is described as follows: Inhibition of Thermus aquaticus taq polymerase.
For test [2], the target named is T1, Telomerase reverse transcriptase (Homo sapiens, UniProt O14746). The test is described as follows: Inhibition of human telomerase in human SGC7901 cells by TRAP assay.
The nature of test [3]: Selectivity index, ratio of IC50 for taq polymerase to IC50 for human telomerase. The essentials:
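Selectivity index is the ratio of the concentration giving 50% Taq polymerase inhibition to the concentration giving 50% telomerase inhibition (modified TRAP, SGC-7901 cell extract).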

Test [4] deals with DNA polymerase I, thermostable (Thermus aquaticus) (UniProt P19821). The test is described as follows: Inhibition of Thermus aquaticus taq polymerase at 0 to 60 uM.
The target in test [5] is T1, Telomerase reverse transcriptase. The test is described as follows: Inhibition of human telomerase in human SGC7901 cells at 0 to 60 uM by TRAP assay. As to conditions: SGC-7901. The format is cell-based. In short, it runs like this: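 Telomerase inhibition was measured by a modified TRAP assay using SGC-7901 cell extract. Compounds were tested across the stated concentration range. IC50 is the concentration giving 50% telomerase inhibition. Ethidium bromide served as reference control.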

The mark [6] stands for this setting: Homo sapiens, SGC-7901, 48 h, read-out: IC50.

≈ marks a conversion by molar mass, not a printed value. Calls of active or inactive are those of the source. The calls are words filed in the database; no cut-off is given here.

Sequence of DNA polymerase I, thermostable (P19821 whole entry): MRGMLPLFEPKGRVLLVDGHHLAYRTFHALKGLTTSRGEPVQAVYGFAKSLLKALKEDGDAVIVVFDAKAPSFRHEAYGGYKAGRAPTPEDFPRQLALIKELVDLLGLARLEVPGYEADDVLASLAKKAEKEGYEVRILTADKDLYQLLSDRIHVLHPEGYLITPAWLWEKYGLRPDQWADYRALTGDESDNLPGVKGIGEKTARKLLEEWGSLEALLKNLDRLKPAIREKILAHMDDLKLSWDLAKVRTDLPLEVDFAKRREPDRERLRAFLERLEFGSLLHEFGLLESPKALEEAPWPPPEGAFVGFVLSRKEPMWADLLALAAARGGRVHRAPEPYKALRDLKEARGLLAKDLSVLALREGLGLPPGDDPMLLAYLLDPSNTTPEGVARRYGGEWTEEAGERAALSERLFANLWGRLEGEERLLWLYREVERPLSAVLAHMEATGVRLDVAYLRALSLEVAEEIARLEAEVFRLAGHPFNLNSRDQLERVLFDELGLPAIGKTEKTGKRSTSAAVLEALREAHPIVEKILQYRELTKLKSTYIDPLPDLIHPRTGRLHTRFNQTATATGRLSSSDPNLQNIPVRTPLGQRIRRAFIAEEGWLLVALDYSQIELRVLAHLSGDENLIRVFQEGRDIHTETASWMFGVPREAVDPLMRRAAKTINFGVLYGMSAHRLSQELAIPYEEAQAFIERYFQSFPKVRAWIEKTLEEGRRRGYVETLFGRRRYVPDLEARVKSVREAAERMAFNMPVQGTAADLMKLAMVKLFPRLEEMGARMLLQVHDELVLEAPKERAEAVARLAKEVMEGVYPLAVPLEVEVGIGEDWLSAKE
T1 sequence (O14746 whole entry): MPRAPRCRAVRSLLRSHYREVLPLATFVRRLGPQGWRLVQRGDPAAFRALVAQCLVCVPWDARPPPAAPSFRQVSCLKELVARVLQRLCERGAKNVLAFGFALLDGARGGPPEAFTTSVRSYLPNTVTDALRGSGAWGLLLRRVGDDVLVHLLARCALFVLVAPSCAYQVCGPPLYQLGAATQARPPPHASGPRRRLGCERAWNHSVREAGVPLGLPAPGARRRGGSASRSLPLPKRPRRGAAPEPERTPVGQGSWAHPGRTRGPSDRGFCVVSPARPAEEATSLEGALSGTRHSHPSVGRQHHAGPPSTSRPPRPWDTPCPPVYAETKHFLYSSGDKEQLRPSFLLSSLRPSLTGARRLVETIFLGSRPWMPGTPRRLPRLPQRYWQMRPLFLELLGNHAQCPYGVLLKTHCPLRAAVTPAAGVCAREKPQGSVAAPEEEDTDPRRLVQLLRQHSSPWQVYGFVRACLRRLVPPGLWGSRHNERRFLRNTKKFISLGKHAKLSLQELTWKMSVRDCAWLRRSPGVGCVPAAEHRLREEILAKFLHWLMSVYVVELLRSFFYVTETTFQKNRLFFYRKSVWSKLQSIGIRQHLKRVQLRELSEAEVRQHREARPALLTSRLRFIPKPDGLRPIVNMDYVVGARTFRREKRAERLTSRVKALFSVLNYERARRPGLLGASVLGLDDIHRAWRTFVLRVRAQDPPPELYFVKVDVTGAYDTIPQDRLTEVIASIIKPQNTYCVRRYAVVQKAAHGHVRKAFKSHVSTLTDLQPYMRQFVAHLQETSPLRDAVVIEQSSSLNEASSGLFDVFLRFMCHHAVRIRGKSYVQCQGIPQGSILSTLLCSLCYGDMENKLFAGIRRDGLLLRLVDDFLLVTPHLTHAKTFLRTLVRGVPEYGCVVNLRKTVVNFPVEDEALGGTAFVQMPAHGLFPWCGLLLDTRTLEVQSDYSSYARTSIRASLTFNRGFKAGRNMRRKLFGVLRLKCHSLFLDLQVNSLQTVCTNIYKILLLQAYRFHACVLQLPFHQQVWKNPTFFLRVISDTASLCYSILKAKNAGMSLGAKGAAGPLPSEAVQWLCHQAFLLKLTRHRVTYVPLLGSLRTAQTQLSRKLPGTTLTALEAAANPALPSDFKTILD
Sequence of DNA polymerase I, thermostable (Thermus aquaticus) (P19821 whole entry): as the sequence (P19821 whole entry) above

For the molecule `O=c1cc(-c2ccc(OCc3ccc(Cl)nc3)cc2)oc2cc(OCc3ccc(Cl)nc3)cc(O)c12`, the IC50 with SGC-7901 (setting [6]) stood at 22.3 mg/L (≈ 42.7 µM); in test [1] it was 2 µM; in test [2], 0.8 µM. Further, in test [3], the Ratio IC50 was found to be 2.5.
On to `COc1ccc(-c2oc3ccccc3c(=O)c2OCc2ccc(Cl)nc2)cc1`, for which the IC50 result with SGC-7901 (sgc-7901) was “Not Active”. The inhibition result in test [4] and in test [5] was “inactive” each time.
`CC(=O)N1N=C(C)CC1c1ccccc1OCc1ccc(Cl)nc1` (stereo unspecified): the results for the concentration for half-maximal inhibition (IC50) result (with SGC-7901 (sgc-7901); in test [1]) were “Not Active” and 53.2 µM, respectively. Moreover, the inhibition result in test [5] was “inactive”.
`O=c1cc(-c2ccc(OCc3ccc(Cl)nc3)cc2)oc2cc(O)cc(O)c12`: the IC50 in the test with SGC-7901 (setting [6]) was 25.9 mg/L (≈ 65.5 µM); in test [1], 6.8 µM; in test [2] it was 3.5 µM. Further, the Ratio IC50 in test [3] is 1.9.
Turning to `O=c1c(OCc2ccc(Cl)nc2)c(-c2ccccc2)oc2ccccc12`, in the test on SGC-7901 (sgc-7901), the IC50 entry is recorded as “Not Active”. For the same molecule, the inhibition result in test [4] and in test [5] was “inactive” each time.
With `O=c1[nH]cc(F)c(=O)[nH]1` [FLUOROURACIL], the IC50 in the test with SGC-7901 (setting [6]) was 7.38 mg/L (≈ 56.7 µM).
Turning to `COc1ccc(-c2coc3cc(OCc4ccc(Cl)nc4)ccc3c2=O)cc1`, the IC50 was 31.9 mg/L (≈ 81.1 µM) with SGC-7901 (setting [6]), 7.5 µM in test [1] and 2.5 µM in test [2]. In addition, in test [3], the Ratio IC50 was found to be 3.
Regarding `O=c1cc(-c2ccc(OCc3ccc(Cl)nc3)cc2)oc2cc(OCc3ccc(Cl)nc3)ccc12`, the results for the IC50 (with SGC-7901 (setting [6]); in test [1]; in test [2]) were 18.4 mg/L (≈ 36.5 µM), 5 µM and 3 µM, respectively. The Ratio IC50 in test [3] is 1.6.
On to `COc1ccc(-c2cc(=O)c3ccc(OCc4ccc(Cl)nc4)cc3o2)cc1`, for which the IC50 with SGC-7901 (setting [6]) worked out at 35.2 mg/L (≈ 89.3 µM); in test [1] it was 6.4 µM; in test [2], 3.1 µM. Further, in test [3], the Ratio IC50 was determined as 2.1.
Take `CC(=O)N1N=C(C)CC1c1ccc(OCc2ccc(Cl)nc2)cc1` (stereo unspecified): the IC50 result in the test on SGC-7901 (sgc-7901) was “Not Active”; in test [2], 46.7 µM.
On to `O=c1cc(-c2ccccc2)oc2cc(OCc3ccc(Cl)nc3)cc(O)c12`, for which the IC50 entry is “Not Active” in the test with SGC-7901 (sgc-7901), 27.5 µM in test [1] and 20.9 µM in test [2]. Besides, the Ratio IC50 in test [3] came out at 1.3.
